# Measurements as given in PubChem BioAssay AID652250 (Vanderbilt Specialized Chemistry Center, 2013).
# pIC50: −log10 of the molar value. Calls of active or inactive are those of the source.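 Rule for the calls: active = compounds leaving under half of the peptide-driven platelet calcium rise; inactive = the rest.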
# Biological target: Proteinase-activated receptor 4 (Homo sapiens) (UniProt Q96RI0)
# Assay: PAR4 antagonists in human platelets, cell-based, single concentration, washed platelets, Fluo4 calcium (AID 652250)
# Conditions: PAR4-AP calcium Fluo4 fluorescence
# Procedure, shortened: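 Assay system: Fluo4-AM-loaded washed human platelets / Quantity: 10^8 platelets/mL / Detection: fluorescence at 480/540 nm, 1 s intervals / Also added: 80 µM PAR4-AP / Benchmarks: PAR4-AP-stimulated DMSO control (100%) / Replicates: triplicate wells / Read-out: peak minus basal RFU as % of per-donor DMSO control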
# Chain of Proteinase-activated receptor 4 (Homo sapiens) (Q96RI0 whole entry, looked up): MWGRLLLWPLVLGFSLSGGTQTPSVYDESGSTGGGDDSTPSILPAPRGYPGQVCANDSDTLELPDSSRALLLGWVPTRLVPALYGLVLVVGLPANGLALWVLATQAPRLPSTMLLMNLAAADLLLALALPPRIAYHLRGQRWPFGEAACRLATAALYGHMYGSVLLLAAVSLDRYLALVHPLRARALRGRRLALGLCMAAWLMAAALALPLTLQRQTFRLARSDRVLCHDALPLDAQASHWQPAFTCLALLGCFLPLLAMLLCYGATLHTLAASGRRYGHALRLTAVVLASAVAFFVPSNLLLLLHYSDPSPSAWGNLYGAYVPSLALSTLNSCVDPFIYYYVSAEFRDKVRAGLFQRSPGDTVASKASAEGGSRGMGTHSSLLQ
row,Structure (SMILES),pIC50
1,COc1cccc(Cn2cc(-c3ccc(OC)nc3)c3ccccc32)c1,4.84

# Same assay, conditions: PAR4-AP calcium Fluo4 fluorescence, at 10 µM, stronger effect = lower value
row,Structure (SMILES),% of max PAR4-AP calcium response
1,OC(CNCc1ccccc1)Cn1c2c(c3ccccc31)CCCC2 (stereo not given),inactive
2,O=C(c1cn(CCOc2ccc(F)cc2)c2ccccc12)C(F)(F)F,inactive
3,NC(=O)C1CCN(c2ncnc3c2c(-c2ccccc2)cn3-c2ccc(Cl)cc2)CC1,inactive
4,COc1ccccc1OCCCn1cc(C(=O)C(F)(F)F)c2ccccc21,inactive
5,Cc1ccc(OCCCn2cc(C(=O)C(F)(F)F)c3ccccc32)cc1,inactive
6,COc1ccccc1NS(=O)(=O)c1ccc(NC(=O)c2ccc3c(c2)c(C)c(C)n3C)cc1,inactive
7,COc1ccc(-c2cn(Cc3ccccc3)c3ccccc23)c(OC)n1,inactive
8,O=C(Cn1cc(C(=S)N2CCOCC2)c2ccccc21)N1CCOCC1,inactive
9,OCCc1c(-c2ccccc2)n(Cc2ccccc2)c2ccccc12,inactive
